Rpn11 inh: blocks the human proteasome subunit Rpn11 | 0.59% of 360,000 active | O00487 | inhibition, % at 20 µM | human 26S proteasome, Ub4-pepOG fluorescence polarization; 20S core pre-blocked with epoxomicin | AID 588493;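 active = inhibition at 20 µM, scaled to each plate's controls, above about 33%, limit read from the data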
SKN-1 block: blocks SKN-1 activity in C. elegans. C. elegans VP596 Pgst-4::GFP/RFP ratio, acrylamide-induced, 24 h. inhibition, % at 21.8 µM. 0.49% of 360,000 active. AID 624304;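 active = interference check ratio from 0.5 to 1.5 plus GFP to RFP signal ratio inhibition reaching or exceeding a fixed threshold, cut at about 30% in these data, passing the limit was not always enough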
CSN inh: CSN deneddylation inhibition | inhibition, % at 12.5 µM | AID 651999 | 0.38% of 360,000 active | Purified CSN, SCF-Nedd8-OG deneddylation, fluorescence polarization;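 active = pattern-corrected inhibition above about 35%, with an unprinted fluorescence ratio check between 0.5 and 1.5, limit read from the data, passing the limit was not always enough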;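 note: 0% = enzyme with substrate and 100% = substrate without enzyme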
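Assay system: purified human Csn5 enzyme expressed in HEK293T cells; Input: 0.24 nM Csn5 enzyme, final concentration; Reagent: 10 nM SCFSkp2-Nedd8OG; Compound dosing: 12.5 µM single point; Times: reaction 90 min, room temperature; Technique: fluorescence polarization readout.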
SUMO1-SIM PPI: alters human SUMO1 binding to SIM partners; AID 602429; inhibition, % at 20 µM; SUMO1 binding to a labelled peptide, TR-FRET, 1 h; 0.33% of 360,000 active; in the data active = inhibition above about 37%
MT1-MMP act inh: inhibitors of human MT1-MMP activation; P50281; HT1080 RFP-PRO-GFP cells, GFP/RFP ratio fluorescence, overnight; percent of plate control window, DMSO zero; GFP/RFP ratio change, % at 20 µM; 0.061% of 360,000 active;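 active = GFP/RFP ratio change of at least 30% with cell ATP level not reduced by more than half and red fluorescence within 50% of control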
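Compound: 20 µM single dose, 1% DMSO / System: HT1080 RFP-PRO-GFP cells / Controls: DMSO and RFP-L50D-GFP cell wells / Read-out basis: GFP/RFP fluorescence ratio / Schedule: overnight compound exposure at 37 °C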
DNMT1 block: DNMT1 (human) enzyme inhibition; inhibition (reported as % activation of signal), % at 10 µM; AID 588458; DNMT1 molecular beacon, Hinp1I cleavage, fluorescence; 0.83% of 360,000 active; P26358; in the data active = inhibition above about 50%
* hit, by the source's call; · = no result given. Only some compounds are listed: those with a hit (about 2.3% of all), similar ones and a draw of the others.

SMILES	Rpn11 inh	SKN-1 block	CSN inh	SUMO1-SIM PPI	MT1-MMP act inh	DNMT1 block
O=C1c2ccccc2C(=O)C1c1ccnc2ccccc12	14	-1	6	21	-10	56*
CCOC(=O)C(C)C1(O)c2ccccc2-c2ncccc21 (stereo unspecified)	-8	37*	2	2	6	-3
Oc1c(CN2CCc3ccccc3C2)cc(Cl)c2cccnc12	39*	-6	-2	-17	3	-9
CCOC(=O)C1(C)/C(=N/Nc2ccc(Cl)cc2)C(=O)C(=O)N1c1ccccc1 (stereo unspecified)	1	38*	0	-20	11	0
OCc1cccc(-c2cnc3c(Nc4cccc(OC(F)(F)C(F)F)c4)nccn23)c1	1	13	0	-1	2	-2
Cc1ccc(F)c(S(=O)(=O)NC(=O)C2(C)CCN2C(=O)Cc2ccsc2)c1 (stereo unspecified)	-8	-5	-2	4	-6	0
CC(C)CCN1C(=O)c2cccc3c(N)ccc(c23)C1=O	-181	-98	-75	-90	-124	122*
COc1ccc(C(CNC(=O)c2ccc(NS(=O)(=O)c3ccc(F)cc3)cc2)N2CCOCC2)cc1 (stereo unspecified)	1	-9	-3	1	1	0
CCOC(=O)[C@]12CCCC=C1N(CCC1=CCCCC1)C(=O)[C@H](CC(=O)NCc1cccc3ccccc13)C2	·	11	2	0	-5	·
O=C(O)C(O)c1ccco1 (stereo unspecified)	-3	0	29	5	-2	92*
Nc1nc(-c2ccc(Oc3ccccc3)cc2)cs1	3	44*	0	5	1	-8
COc1ccc(C(=O)C[C@@H]2OC3CCCCC3N2S(=O)(=O)c2ccc(C)cc2)cc1OC (stereo partly specified)	·	-2	-3	-9	-1	·
c1ccc(-c2noc(-c3ccc4ccccc4c3)n2)nc1	0	42*	1	-31	1	-6
CC(=O)Nc1cc(-c2ccc(S(C)(=O)=O)cc2)cn2c(-c3ccc(F)c(Cl)c3)cnc12	24	17	-3	-14	-7	-5
CC(C)C[C@H]1CN([C@@H](Cc2ccccc2)CN2CCC[C@@H]2CN2C(=O)C(=O)NC[C@@H]2Cc2ccc(O)cc2)C(=O)C(=O)N1CC1CCCCCC1	9	-8	37*	12	3	12
Nc1nc(-c2ccc(-c3ccccc3)cc2)cs1	-1	66*	-7	-7	-3	-34
COc1cc2cc(C(c3nnnn3C3CCCC3)N3CCCCC3)c(=O)[nH]c2cc1OC (stereo unspecified)	-4	3	1	2	4	2
COc1ccc(OC)c(C2C(C(=O)c3ccccc3)=C(C)Nc3nc4ccccc4n32)c1 (stereo unspecified)	-5	2	0	-2	-1	6
COc1ccc(-c2cnc(C(O)c3ccc(OC)c(F)c3)[nH]2)cc1 (stereo unspecified)	-1	8	1	0	2	-2
N#Cc1ccc(CN2CCN(C(=O)c3cc(C4CC4)nn3-c3ccccc3)CC2)cc1	-1	38*	-4	1	3	-1
Cc1cccc(C)c1NC(=O)C1c2ccccc2OCC(=O)N1Cc1ccco1 (stereo unspecified)	·	1	-2	2	4	·
Cc1ccccc1-c1nc(-c2ccc(Br)o2)no1	-8	46*	1	0	-2	0
O=C1c2cccnc2C(=O)N1Cc1ccc(S(=O)(=O)N2CCN(c3ccc(Cl)cc3)CC2)cc1	1	8	-3	60*	-3	-1
Cc1ccc(N(C(=O)c2snc(C(N)=O)c2N)C(CC(C)C)C(=O)NC2CCCC2)cc1 (stereo unspecified)	10	11	110*	-9	-8	6
Cc1cccc(C)c1NC(=O)C1(C)CN(S(C)(=O)=O)CC(=O)N1C1CC1 (stereo unspecified)	·	13	8	-2	5	·
SMILES	Rpn11 inh	SKN-1 block	CSN inh	SUMO1-SIM PPI	MT1-MMP act inh	DNMT1 block
CCCCN1C(=O)C(CC(=O)NC(c2ccccc2)c2ccccc2)CC(C(=O)N2CCCCCC2)=C1C (stereo unspecified)	·	18	-6	3	7	·
O=C(CCc1nc2sc3c(c2c(=O)[nH]1)CCCC3)NCCc1ccc(Cl)cc1	39	11	10	-6	-2	17
Cc1ccc(S(=O)(=O)NCc2ccccc2Br)cc1	·	-6	-1	-1	8	·
CC(=O)c1c(C)[nH]c(C(=O)OCC(=O)c2ccc3c(c2)NC(=O)CO3)c1C	2	15	7	65*	8	-3
O=C(c1ccc(-c2cccc(C(F)(F)F)c2)o1)N1CCOCC1	-2	45*	-1	-3	1	1
Cn1cccc1/C=C1\SC(=O)N(c2ccccc2)C1=O	3	3	43*	-7	4	-2
COc1cccc(CNc2nc3cc(-c4ccccc4CO)sc3c(=O)n2C)c1	-2	8	-4	-6	5	-7
C(=Nc1ccc(Nc2ccccc2)cc1)c1ccc2ccccc2c1	11	5	-5	-15	44*	-20
Cc1ccccc1CN1C(=O)c2ccccc2C1c1nnnn1-c1ccc2c(c1)OCCO2 (stereo unspecified)	·	0	-3	2	2	·
Cc1ccc(NC2=CC(=O)CC(C)(C)C2)cc1F	4	3	-3	1	-2	-1
Cn1cc([C@]2(O)C(=O)Nc3ccc(Br)cc32)c2ccccc21	·	8	-2	4	6	·
CCOC(=O)C1(C)CCCN(C(=O)c2cc(C)oc2C)C1 (stereo unspecified)	-5	15	-7	0	0	-1
CC(C)n1nnnc1C1c2ccccc2C(=O)N1Cc1cccnc1 (stereo unspecified)	·	22	1	-7	1	·
COC(=O)C1(C(=O)OC)c2ccccc2N(S(=O)(=O)c2ccc(C)cc2)C1CC(C)=O (stereo unspecified)	·	-3	1	3	2	·
CCCCCCn1c(N2CCC(C(N)=O)CC2)nc2c1c(=O)n(C)c(=O)n2C	-8	45*	-7	-3	0	5
COc1ccc(NC(=O)C2(C)Cc3c(-c4cccc(NC(C)=O)c4)ccnc3O2)cn1 (stereo unspecified)	-16	-3	-5	9	13	0

Bioassay records from PubChem BioAssay.
